Reference: ChEMBL document CHEMBL1132720 (J Med Chem, 1999)
Active and inactive are the calls of the source. The rule behind the calls is not given here.

Columns and labels:
Format in all cases: functional, cell membranes
[1] = biological target: T1, P2Y purinoceptor 1 (Meleagris gallopavo, UniProt P49652); assay: In vitro antagonist activity at P2Y1 receptor in turkey erythrocyte membranes.
Procedure, shortened: (§1)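 [3H]inositol-labeled turkey erythrocyte ghosts in pH 7.0 Hepes medium with 1 μM GTPγS were incubated 5 min at 30 °C with test nucleotide plus 10 nM 2-MeSADP. Total [3H]inositol phosphates were separated by anion-exchange. Maximal inhibition is 100 minus residual stimulation at the highest concentration; n = 3 unless stated. "No effect" means none at 100 μM.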

[2] = biological target: P2Y purinoceptor 1 (Meleagris gallopavo) (UniProt P49652); assay: In vitro agonist activity at P2Y1 receptor in turkey erythrocyte membranes; No effect at 100 uM.
Sequence of P2Y purinoceptor 1 (Meleagris gallopavo) (P49652 whole entry): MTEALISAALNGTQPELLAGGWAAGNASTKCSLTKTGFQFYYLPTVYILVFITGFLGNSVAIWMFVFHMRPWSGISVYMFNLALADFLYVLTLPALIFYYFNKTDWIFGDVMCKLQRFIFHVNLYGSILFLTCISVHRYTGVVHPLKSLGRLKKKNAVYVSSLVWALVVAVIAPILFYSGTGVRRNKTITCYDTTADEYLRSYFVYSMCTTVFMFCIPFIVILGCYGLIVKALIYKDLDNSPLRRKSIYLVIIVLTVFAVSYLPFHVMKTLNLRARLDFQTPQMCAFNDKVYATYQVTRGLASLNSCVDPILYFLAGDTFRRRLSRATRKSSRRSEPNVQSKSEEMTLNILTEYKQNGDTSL

[3] = biological target: P2Y purinoceptor 1 (Meleagris gallopavo) (UniProt P49652); assay: Antagonist activity for inhibition of PLC elicited by 10 nM 2-MeSADP at P2Y purinoceptor 1 in turkey erythrocyte membranes
Procedure, shortened: as §1, with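 “anion-exchange. […]” for “anion-exchange.”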

[4] = biological target: T1, P2Y purinoceptor 1; assay: Concentration at which 50% of the maximal effect (stimulation of PLC at P2Y1 receptor in the turkey erythrocyte membranes) is reached
[5] = biological target: P2Y purinoceptor 1 (Meleagris gallopavo) (UniProt P49652); assay: Agonist activity for stimulation of PLC at P2Y purinoceptor 1 in the turkey erythrocyte membranes.
[6] = biological target: P2Y purinoceptor 1 (Meleagris gallopavo) (UniProt P49652); assay: Antagonist activity for inhibition of PLC elicited by 10 nM 2-MeSADP at P2Y purinoceptor 1 in the turkey erythrocyte membranes; No effect
Procedure, shortened: as §1, with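 “anion-exchange. […]” for “anion-exchange.”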

[7] = biological target: T1, P2Y purinoceptor 1; assay: Concentration at which 50% of the maximal effect (stimulation of PLC at P2Y1 receptor in the turkey erythrocyte membranes) is reached; Low potency agonist
[8] = biological target: P2Y purinoceptor 1 (Meleagris gallopavo) (UniProt P49652); assay: Antagonist activity for inhibition of PLC elicited by 10 nM 2-MeSADP at P2Y purinoceptor 1 in the turkey erythrocyte membranes; No effect, low potency
Procedure, shortened: as §1, with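 “anion-exchange. […]” for “anion-exchange.”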

T1 sequence (P49652 whole entry): as above

With Cc1nc2c(N)ncnc2n1[C@H]1C[C@H](OP(=O)(O)O)[C@@H](COP(=O)(O)O)O1 the IC50 [1] was 75100 nM, the Increase [2] was “inactive” and the inhibition [3] was 53%.
In the case of CCCSc1nc(N)c2ncn([C@H]3C[C@H](OP(=O)(O)O)[C@@H](COP(=O)(O)O)O3)c2n1, the EC50 [4] is reported as 1710 nM, the Increase [5] is reported as 53% and the inhibition [3] is reported as 46%.
For CNc1nc(N)nc2c1ncn2[C@@H]1C[C@H](COP(=O)(O)O)[C@@H](OP(=O)(O)O)C1, the EC50 [4] was 6490 nM, the IC50 [1] was 5420 nM and the Increase [5] was 26%. It also gave an inhibition [3] of 74%.
CCCCCCSc1nc(NC)c2ncn([C@H]3C[C@H](OP(=O)(O)O)[C@@H](COP(=O)(O)O)O3)c2n1 was tested, and the IC50 [1] was 3370 nM, the Increase [2] was “inactive” and the inhibition [3] was 100%.
In the case of Nc1ncnc2c1ncn2[C@H]1C[C@H](O)[C@@H](COP(=O)(O)O)[S+]1[O-] (stereo partly specified), the Increase [2] is reported as “inactive” and the inhibition [6] is reported as “inactive”.
With [N-]=[N+]=N[C@H]1[C@@H](OP(=O)(O)O)[C@H](n2cnc3c(N)ncnc32)O[C@@H]1COP(=O)(O)OP(=O)(O)OP(=O)(O)O the EC50 [7] was “Partial agonist”, the Increase [5] was 49% and the inhibition [8] was “inactive”.
Nc1nc(Cl)nc2c1ncn2[C@H]1C[C@H](OP(=O)(O)O)[C@@H](COP(=O)(O)O)O1 showed an Increase [5] of 19% and an inhibition [3] of 80%.
In the case of CNc1nc(I)nc2c1ncn2[C@H]1C[C@H](OP(=O)(O)O)[C@@H](COP(=O)(O)O)O1, the EC50 [4] is reported as 4440 nM, the IC50 [1] is reported as 891 nM and the Increase [5] is reported as 13%. For the same molecule, the inhibition [3] was 87%.
In the case of CNc1ncnc2c1ncn2[C@H]1C[C@@H]2OP(=O)(O)OP(=O)(O)OC[C@H]2O1, the Increase [2] is reported as “inactive” and the inhibition [8] is reported as “inactive”.
Nc1ncnc2c1ncn2[C@@H]1C[C@H](COP(=O)(O)O)[C@@H](OP(=O)(O)O)C1 was tested, and the EC50 [4] was 7210 nM, the IC50 [1] was 2530 nM and the Increase [5] was 27%. It also gave an inhibition [3] of 73%.
CNc1nc(N)nc2c1ncn2[C@H]1C[C@H](OP(=O)(O)O)[C@@H](COP(=O)(O)O)O1 showed an IC50 [1] of 1850 nM, an Increase [5] of 4% and an inhibition [3] of 96%.
In the case of [N-]=[N+]=N[C@H]1[C@@H](OP(=O)(O)O)[C@H](n2cnc3c(N)ncnc32)O[C@@H]1COP(=O)(O)O, the EC50 [7] is reported as “Partial agonist”, the Increase [5] is reported as 46% and the inhibition [6] is reported as “inactive”.
In the case of Nc1ncnc2c1ncn2[C@H]1C[C@H](OP(=O)(O)O)[C@@H](COP(=O)(O)O)O1, the Increase [5] is reported as 12% and the inhibition [3] is reported as 87%.
With CNc1nc(SC)nc2c1ncn2[C@H]1C[C@H](OP(=O)(O)O)[C@@H](COP(=O)(O)O)O1 the IC50 [1] was 362 nM, the Increase [5] was 6% and the inhibition [3] was 94%.
Nc1ncnc2c1ncn2[C@@H]1O[C@H](COP(=O)(O)O)[C@@H](OP(=O)(O)O)[C@H]1O showed an EC50 [4] of 2340 nM, an IC50 [1] of 14900 nM and an Increase [5] of 44%. The inhibition [3] was 56%.
In the case of CONc1ncnc2c1ncn2[C@H]1C[C@H](OP(=O)(O)O)[C@@H](COP(=O)(O)O)O1, the IC50 [1] is reported as greater than 100000 nM, the Increase [2] is reported as “inactive” and the inhibition [8] is reported as “inactive”.
Nc1ncnc2c1ncn2[C@H]1C[C@H](OP(=O)(O)O)[C@@H](COCP(=O)(O)O)O1 showed an EC50 [4] of 27700 nM, an IC50 [1] of 19600 nM and an Increase [5] of 22%. For the same molecule, the inhibition [3] was 78%.
With Nc1nc2c(ncn2[C@H]2C[C@H](OP(=O)(O)O)[C@@H](COP(=O)(O)O)O2)c(=O)[nH]1 the IC50 [1] was 14900 nM, the Increase [2] was “inactive” and the inhibition [3] was 93%.
CNc1ncnc2c1ncn2[C@H]1C[C@@H]2OP(=O)(O)OP(=O)(O)OP(=O)(O)OP(=O)(O)OC[C@H]2O1 gave an EC50 [4] of 20 nM, an IC50 [1] of 158 nM and an Increase [5] of 14%. For the same molecule, the inhibition [3] was 87%.
In the case of O=c1ccn([C@H]2C[C@H](OP(=O)(O)O)[C@@H](COP(=O)(O)O)O2)c(=O)[nH]1, the Increase [2] is reported as “inactive” and the inhibition [6] is reported as “inactive”.
In the case of CNc1ccnc2c1ncn2[C@H]1C[C@H](OP(=O)(O)O)[C@@H](COP(=O)(O)O)O1, the IC50 [1] is reported as 904 nM, the Increase [2] is reported as “inactive” and the inhibition [3] is reported as 96%.
CNc1nc(Cl)nc2c1ncn2[C@H]1C[C@H](OP(=O)(O)O)[C@@H](COP(=O)(O)O)O1 was tested, and the IC50 [1] was 206 nM, the Increase [2] was “inactive” and the inhibition [3] was 95%.
For Nc1ncnc2c1ncn2[C@@H]1CO[C@H](COP(=O)(O)O)[C@@H](OP(=O)(O)O)C1, the EC50 [4] was 2990 nM, the Increase [5] was 100% and the inhibition [6] was “inactive”.
In the case of Nc1ccn([C@H]2C[C@H](OP(=O)(O)O)[C@@H](COP(=O)(O)O)O2)c(=O)n1, the Increase [2] is reported as “inactive” and the inhibition [6] is reported as “inactive”.
CNc1nc2c(N)ncnc2n1[C@H]1C[C@H](OP(=O)(O)O)[C@@H](COP(=O)(O)O)O1 was tested, and the Increase [2] was “inactive” and the inhibition [8] was “inactive”.
For CSc1nc2c(N)ncnc2n1[C@H]1C[C@H](OP(=O)(O)O)[C@@H](COP(=O)(O)O)O1, the Increase [2] was “inactive” and the inhibition [8] was “inactive”.
With O=c1[nH]c(=O)n([C@H]2C[C@H](OP(=O)(O)O)[C@@H](COP(=O)(O)O)O2)cc1F the Increase [2] was “inactive” and the inhibition [6] was “inactive”.
In the case of COP(=O)(O)OC[C@H]1O[C@@H](n2cnc3c(N)ncnc32)C[C@@H]1OP(=O)(O)OC, the Increase [2] is reported as “inactive” and the inhibition [6] is reported as “inactive”.
For CCSc1nc(NC)c2ncn([C@H]3C[C@H](OP(=O)(O)O)[C@@H](COP(=O)(O)O)O3)c2n1, the IC50 [1] was 980 nM, the Increase [2] was “inactive” and the inhibition [3] was 94%.
Nc1ncnc2c1ncn2[C@H]1C[C@H](OP(=O)(O)O)[C@@H](COP(=O)(O)O)S1 gave an EC50 [4] of 12200 nM, an Increase [5] of 56% and an inhibition [3] of 38%.
For C=Cc1nc2c(N)ncnc2n1[C@H]1C[C@H](OP(=O)(O)O)[C@@H](COP(=O)(O)O)O1, the IC50 [1] was 30700 nM, the Increase [2] was “inactive” and the inhibition [3] was 59%.
C=CCSc1nc(NC)c2ncn([C@H]3C[C@H](OP(=O)(O)O)[C@@H](COP(=O)(O)O)O3)c2n1 was tested, and the IC50 [1] was 475 nM, the Increase [2] was “inactive” and the inhibition [3] was 97%.
For CCSc1nc(N)c2ncn([C@H]3C[C@H](OP(=O)(O)O)[C@@H](COP(=O)(O)O)O3)c2n1, the EC50 [4] was 1980 nM, the IC50 [1] was 4590 nM and the Increase [5] was 16%. The inhibition [3] was 84%.
CCCSc1nc(NC)c2ncn([C@H]3C[C@H](OP(=O)(O)O)[C@@H](COP(=O)(O)O)O3)c2n1 gave an IC50 [1] of 449 nM, an Increase [5] of 7% and an inhibition [3] of 94%.
Work on CSc1nc(N)c2ncn([C@H]3C[C@H](OP(=O)(O)O)[C@@H](COP(=O)(O)O)O3)c2n1 yielded an IC50 [1] of 1890 nM, an Increase [5] of 22% and an inhibition [3] of 78%.
With Cc1cn([C@H]2C[C@H](OP(=O)(O)O)[C@@H](COP(=O)(O)O)O2)c(=O)[nH]c1=O the Increase [2] was “inactive” and the inhibition [6] was “inactive”.
For COc1nc2c(N)ncnc2n1[C@H]1C[C@H](OP(=O)(O)O)[C@@H](COP(=O)(O)O)O1, the Increase [2] was “inactive” and the inhibition [6] was “inactive”.
